According to ChEMBL document CHEMBL5360562 (Eur J Med Chem, 2023):
Values after ≈ are worked out from the molar mass of the structure shown.

Key:
[1] = test system: Acinetobacter baumannii; assay: Antibacterial activity against Acinetobacter baumannii AB5075 assessed as reduction in bacterial growth incubated for 16 hrs by broth microdilution method; type: functional
[2] = test system: Acinetobacter baumannii; assay: Potentiation of Clarithromycin antibacterial activity against Acinetobacter baumannii AB5075 assessed as clarithromycin MIC at 7.5 uM incubated for 16 hrs by broth microdilution method; type: functional
[3] = test system: Acinetobacter baumannii; assay: Potentiation of Clarithromycin antibacterial activity against Acinetobacter baumannii AB5075 assessed as clarithromycin MIC at 5 uM incubated for 16 hrs by broth microdilution method; type: functional
[4] = test system: Acinetobacter baumannii; assay: Potentiation of Clarithromycin antibacterial activity against Acinetobacter baumannii AB5075 assessed as fold reduction in clarithromycin MIC at 7.5 uM incubated for 16 hrs by broth microdilution method; type: functional
Procedure, shortened: (§1)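 Checkerboard-style potentiation by broth microdilution. 6 h day cultures in CAMHB diluted to 5×10^5 CFU/mL. Adjuvant added from 10 mM DMSO stock at fixed concentration throughout. […] Controls: antibiotic alone, adjuvant alone, media only. Incubated stationary at 37 °C for 16 h. MIC is lowest concentration with no visible growth; fold reduction taken against the antibiotic-alone lane.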

[5] = test system: Acinetobacter baumannii; assay: Potentiation of Clarithromycin antibacterial activity against Acinetobacter baumannii AB5075 assessed as fold reduction in clarithromycin MIC at 5 uM incubated for 16 hrs by broth microdilution method; type: functional; procedure, shortened: as §1
[6] = test system: Acinetobacter baumannii; assay: Potentiation of Clarithromycin antibacterial activity against Acinetobacter baumannii AB5075 assessed as clarithromycin MIC at 15 uM incubated for 16 hrs by broth microdilution method; type: functional
[7] = test system: Acinetobacter baumannii; assay: Potentiation of Clarithromycin antibacterial activity against Acinetobacter baumannii AB5075 assessed as fold reduction in clarithromycin MIC at 15 uM incubated for 16 hrs by broth microdilution method; type: functional
[8] = Antiproliferative against human HepG2 cells assessed as reduction in cell viability incubated for 24 hrs by XTT assay; type: toxicity, cell-based
[9] = Therapeutic index, ratio of IC50 for antiproliferative against human HepG2 cells assessed as reduction in cell viability to MIC for potentiation of Clarithromycin antibacterial activity against Acinetobacter baumannii […] assessed as clarithromycin MIC; type: toxicity, cell-based; conditions: read-out: TI
[10] = Stability of compound in human plasma assessed as parent compound remaining measured at 4 hrs; type: ADME, cell-free
Procedure, shortened: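 Compound at 20 μM final in human plasma (from 10 mM DMSO stock), 37 °C; aliquots at 0, 30, 60, 120, 240 min quenched in internal standard in 1:1 ACN/MeOH, centrifuged, supernatant analysed by UPLC-MRM. Peak-area ratio to internal standard expressed as % parent remaining relative to 0 min; half-life calculated.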

[11] = Metabolic stability in human liver microsomes assessed as parent compound remaining in presence of NADPH measured at 1 hr by UV-UPLC analysis; type: ADME, Microsome
[12] = test system: Acinetobacter baumannii; assay: Potentiation of Clarithromycin antibacterial activity against Acinetobacter baumannii AB5075 assessed as clarithromycin MIC at 30 uM incubated for 16 hrs by broth microdilution method; type: functional
[13] = test system: Acinetobacter baumannii; assay: Potentiation of Clarithromycin antibacterial activity against Acinetobacter baumannii AB5075 assessed as fold reduction in clarithromycin MIC at 30 uM incubated for 16 hrs by broth microdilution method; type: functional; procedure, shortened: as §1
[14] = test system: Acinetobacter baumannii; assay: Potentiation of Clarithromycin antibacterial activity against Acinetobacter baumannii AB5075 assessed as reduction in clarithromycin MIC at 20 uM incubated for 16 hrs by broth microdilution method; type: functional
[15] = test system: Acinetobacter baumannii; assay: Potentiation of Clarithromycin antibacterial activity against Acinetobacter baumannii AB5075 assessed as clarithromycin MIC at 10 uM incubated for 16 hrs by broth microdilution method; type: functional
[16] = test system: Acinetobacter baumannii; assay: Potentiation of Clarithromycin antibacterial activity against Acinetobacter baumannii AB5075 assessed as fold reduction in clarithromycin MIC at 10 uM incubated for 16 hrs by broth microdilution method; type: functional; procedure, shortened: as §1
[17] = test system: Acinetobacter baumannii; assay: Potentiation of Clarithromycin antibacterial activity against Acinetobacter baumannii AB5075 assessed as clarithromycin MIC at 2.5 uM incubated for 16 hrs by broth microdilution method; type: functional
[18] = test system: Acinetobacter baumannii; assay: Potentiation of Clarithromycin antibacterial activity against Acinetobacter baumannii AB5075 assessed as clarithromycin MIC at 1.5 uM incubated for 16 hrs by broth microdilution method; type: functional; procedure, shortened: as §1
[19] = test system: Acinetobacter baumannii; assay: Potentiation of Clarithromycin antibacterial activity against Acinetobacter baumannii AB5075 assessed as fold reduction in clarithromycin MIC at 1.5 uM incubated for 16 hrs by broth microdilution method; type: functional
[20] = test system: Acinetobacter baumannii; assay: Potentiation of Clarithromycin antibacterial activity against Acinetobacter baumannii AB967 assessed as clarithromycin MIC at 10 uM incubated for 16 hrs by broth microdilution method; type: functional
[21] = test system: Acinetobacter baumannii; assay: Potentiation of Clarithromycin antibacterial activity against Acinetobacter baumannii AB3560 assessed as clarithromycin MIC at 10 uM incubated for 16 hrs by broth microdilution method; type: functional
[22] = test system: Acinetobacter baumannii; assay: Potentiation of Clarithromycin antibacterial activity against Acinetobacter baumannii AB3785 assessed as clarithromycin MIC at 10 uM incubated for 16 hrs by broth microdilution method; type: functional
[23] = test system: Acinetobacter baumannii; assay: Potentiation of Clarithromycin antibacterial activity against Acinetobacter baumannii AB4498 assessed as clarithromycin MIC at 10 uM incubated for 16 hrs by broth microdilution method; type: functional
[24] = test system: Acinetobacter baumannii; assay: Potentiation of Clarithromycin antibacterial activity against Acinetobacter baumannii AB5674 assessed as clarithromycin MIC at 10 uM incubated for 16 hrs by broth microdilution method; type: functional
[25] = test system: Acinetobacter baumannii; assay: Potentiation of Clarithromycin antibacterial activity against Acinetobacter baumannii AB5711 assessed as clarithromycin MIC at 10 uM incubated for 16 hrs by broth microdilution method; type: functional
[26] = test system: Acinetobacter baumannii; assay: Potentiation of Azithromycin antibacterial activity against Acinetobacter baumannii AB5075 assessed as azithromycin MIC at 30 uM incubated for 16 hrs by broth microdilution method; type: functional
[27] = test system: Acinetobacter baumannii; assay: Potentiation of Azithromycin antibacterial activity against Acinetobacter baumannii AB5075 assessed as azithromycin MIC at 20 uM incubated for 16 hrs by broth microdilution method; type: functional
[28] = test system: Acinetobacter baumannii; assay: Potentiation of Azithromycin antibacterial activity against Acinetobacter baumannii AB5075 assessed as azithromycin MIC at 10 uM incubated for 16 hrs by broth microdilution method; type: functional
[29] = test system: Acinetobacter baumannii; assay: Potentiation of Azithromycin antibacterial activity against Acinetobacter baumannii AB5075 assessed as azithromycin MIC at 7.5 uM incubated for 16 hrs by broth microdilution method; type: functional
[30] = test system: Acinetobacter baumannii; assay: Potentiation of erythromycin antibacterial activity against Acinetobacter baumannii AB5075 assessed as erythromycin MIC at 30 uM incubated for 16 hrs by broth microdilution method; type: functional
[31] = test system: Acinetobacter baumannii; assay: Potentiation of erythromycin antibacterial activity against Acinetobacter baumannii AB5075 assessed as erythromycin MIC at 20 uM incubated for 16 hrs by broth microdilution method; type: functional
[32] = test system: Acinetobacter baumannii; assay: Potentiation of erythromycin antibacterial activity against Acinetobacter baumannii AB5075 assessed as erythromycin MIC at 10 uM incubated for 16 hrs by broth microdilution method; type: functional
[33] = test system: Acinetobacter baumannii; assay: Potentiation of erythromycin antibacterial activity against Acinetobacter baumannii AB5075 assessed as erythromycin MIC at 7.5 uM incubated for 16 hrs by broth microdilution method; type: functional
[34] = test system: Acinetobacter baumannii; assay: Potentiation of rifampicin antibacterial activity against Acinetobacter baumannii AB5075 assessed as rifampicin MIC at 30 uM incubated for 16 hrs by broth microdilution method; type: functional
[35] = test system: Acinetobacter baumannii; assay: Potentiation of rifampicin antibacterial activity against Acinetobacter baumannii AB5075 assessed as rifampicin MIC at 20 uM incubated for 16 hrs by broth microdilution method; type: functional
[36] = test system: Acinetobacter baumannii; assay: Potentiation of rifampicin antibacterial activity against Acinetobacter baumannii AB5075 assessed as rifampicin MIC at 10 uM incubated for 16 hrs by broth microdilution method; type: functional
[37] = test system: Acinetobacter baumannii; assay: Potentiation of rifampicin antibacterial activity against Acinetobacter baumannii AB5075 assessed as rifampicin MIC at 7.5 uM incubated for 16 hrs by broth microdilution method; type: functional
Procedure, shortened: (§2)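 A. baumannii AB5075 6 h day cultures in CAMHB subcultured to 5×10^5 CFU/mL; adjuvant added from 10 mM DMSO stock at fixed concentration, then rifampicin (DMSO) twofold serially diluted in adjuvant-containing broth. Antibiotic-alone and adjuvant-alone control lanes.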

[38] = test system: Acinetobacter baumannii; assay: Potentiation of rifampicin antibacterial activity against Acinetobacter baumannii AB5075 assessed as rifampicin MIC at 5 uM incubated for 16 hrs by broth microdilution method; type: functional; procedure, shortened: as §2
[39] = test system: Acinetobacter baumannii; assay: Potentiation of rifampicin antibacterial activity against Acinetobacter baumannii AB5075 assessed as fold reduction in rifampicin MIC at 10 uM incubated for 16 hrs by broth microdilution method; type: functional
[40] = test system: Acinetobacter baumannii; assay: Potentiation of Clarithromycin antibacterial activity against Acinetobacter baumannii AB5075 assessed as clarithromycin MIC at 20 uM incubated for 16 hrs by broth microdilution method; type: functional
[41] = test system: Acinetobacter baumannii; assay: Antibacterial activity against Acinetobacter baumannii AB967 assessed as reduction in bacterial growth incubated for 16 hrs by broth microdilution method; type: functional
Procedure, shortened: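 Six-hour CAMHB day cultures were diluted to 5×10^5 CFU/mL in CAMHB and dosed from DMSO stocks. Two-fold serial dilutions were made in broth, with a medium-only blank. Plates were incubated stationary at 37 °C for 16 h and read at OD600. The MIC was the lowest concentration giving <10% growth versus the positive control.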

[42] = test system: Acinetobacter baumannii; assay: Antibacterial activity against Acinetobacter baumannii AB3785 assessed as reduction in bacterial growth incubated for 16 hrs by broth microdilution method; type: functional
[43] = test system: Acinetobacter baumannii; assay: Antibacterial activity against Acinetobacter baumannii AB4498 assessed as reduction in bacterial growth incubated for 16 hrs by broth microdilution method; type: functional
[44] = test system: Acinetobacter baumannii; assay: Antibacterial activity against Acinetobacter baumannii AB5711 assessed as reduction in bacterial growth incubated for 16 hrs by broth microdilution method; type: functional
[45] = test system: Pseudomonas aeruginosa; assay: Antibacterial activity against Pseudomonas aeruginosa PAO1 assessed as inhibition of bacterial growth incubated for 16 hrs by broth microdilution method; type: functional
Procedure, shortened: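 Standalone MIC by broth microdilution. 6 h day cultures in cation-adjusted Mueller-Hinton broth (CAMHB) diluted to 5×10^5 CFU/mL. Compound added from 10 mM DMSO stock to 200 μM (highest concentration), then twofold serial dilution. Incubated stationary at 37 °C for 16 h. OD600 read; MIC is lowest concentration with <10% growth versus positive control.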

SMILES	MIC [1] [µM]	MIC [2] [µg/mL]	MIC [3] [µg/mL]	fold change (FC) [4]	fold change (FC) [5]	IC50 at 24 h [8] [µg/mL]	selectivity ratio [9]	Stability [10] [%]	Stability [11] [%]	MIC [12] [µg/mL]	fold change (FC) [13]	fold change (FC) [14]	MIC [15] [µg/mL]	MIC [26] [µg/mL]	MIC [27] [µg/mL]	MIC [28] [µg/mL]	MIC [30] [µg/mL]	MIC [31] [µg/mL]	MIC [32] [µg/mL]	MIC [34] [µg/mL]	also measured
Nc1nc(-c2ccc(NC(=O)Nc3cc(Br)cc(Br)c3)cc2)c[nH]1	50 (≈ 22.6 µg/mL)	0.25	4	128	8	23.2 (≈ 51.4 µM)	6.3	89	54												MIC [6]: 0.125 µg/mL; fold change (FC) [7]: 256
Cl.Cl.Nc1nc(-c2cc(F)cc(NC(=O)Nc3cc(F)cc(-c4c[nH]c(N)n4)c3)c2)c[nH]1	> 200	0.25	0.5	128	64	> 256	> 353	> 95	86	≤ 0.062	>=512	>=512	0.125	0.5	1	1	0.125	0.25	0.25	0.003	MIC ([14]; Acinetobacter baumannii, AB5075): ≤ 0.062 µg/mL; fold change (FC) [16]: 256; MIC [17]: 1 µg/mL; MIC [18]: 2 µg/mL; fold change (FC) [19]: 16; MIC [20]: ≤ 0.062 µg/mL; MIC [21]: ≤ 0.062 µg/mL; MIC [22]: ≤ 0.062 µg/mL; MIC [23]: ≤ 0.062 µg/mL; MIC [24]: ≤ 0.062 µg/mL; MIC [25]: 0.125 µg/mL; MIC [29]: 2 µg/mL; MIC [33]: 1 µg/mL; MIC [35]: 0.007 µg/mL; MIC [36]: 0.031 µg/mL; MIC [37]: 0.06 µg/mL; MIC [38]: 0.25 µg/mL; fold change (FC) [39]: 32
Nc1nc(-c2ccc(NC(=O)Nc3ccc(-c4c[nH]c(N)n4)cc3)cc2)c[nH]1	> 200	8								0.125	256	64	4	0.5	1	8	0.5	2	8	0.007	MIC [40]: 0.5 µg/mL; MIC [35]: 0.125 µg/mL; MIC [36]: 2 µg/mL
CC[C@H]1OC(=O)[C@H](C)[C@@H](O[C@H]2C[C@@](C)(OC)[C@@H](O)[C@H](C)O2)[C@H](C)[C@@H](O[C@@H]2O[C@H](C)C[C@H](N(C)C)[C@H]2O)[C@](C)(OC)C[C@@H](C)C(=O)[C@H](C)[C@@H](O)[C@]1(C)O [CLARITHROMYCIN]																					MIC [41]: 16 µg/mL (≈ 21.4 µM); MIC [42]: 64 µg/mL (≈ 85.6 µM); MIC [43]: 64 µg/mL (≈ 85.6 µM); MIC [44]: 64 µg/mL (≈ 85.6 µM); MIC [45]: > 200 µM
